# How the values were obtained:
# [1] = system: AIK-T4; assay: Ability to prevent HIV-1 induced T4 cell killing and HIV-1 replication.; assay type: functional, cell-based; conditions: Homo sapiens
# [2] = Similarity index (SI) value of the compound.; assay type: functional
# Procedure, shortened: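 Computed by comparing atomic electrostatic multipoles at the atomic centres of the molecule pair. Molecule B is rotated and translated against the other by quasi-Newton minimization, using numerical first and second derivatives, with the Hessian updated after every move of B. R is replaced by R + 10^-4 to avoid division by zero. The procedure is repeated to obtain E_B.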
Structure (SMILES),EC50 [1] [µM],SI [2]
COc1cc(-c2ccc(/N=N/c3ccc4c(S(=O)(=O)O)cc(S(=O)(=O)O)c(N)c4c3O)c(OC)c2)ccc1/N=N/c1ccc2c(S(=O)(=O)O)cc(S(=O)(=O)O)c(N)c2c1O [CHICAGO SKY BLUE SODIUM],4.8,0.4
O=C(O)c1cc(O)cc(O)c1/N=N/c1ccc(/C=C/c2ccc(/N=N/c3c(O)cc(O)cc3C(=O)O)cc2S(=O)(=O)O)c(S(=O)(=O)O)c1,1.4,0.16
Nc1cc(N)c(/N=N/c2ccc(/C=C/c3ccc(/N=N/c4c(N)cc(N)cc4C(=O)O)cc3S(=O)(=O)O)c(S(=O)(=O)O)c2)c(C(=O)O)c1,31,0.69
COc1cc(-c2ccc(/N=N/c3ccc4c(S(=O)(=O)O)ccc(S(=O)(=O)O)c4c3N)c(OC)c2)ccc1/N=N/c1ccc2c(S(=O)(=O)O)ccc(S(=O)(=O)O)c2c1N,13.8,0.5
O=S(=O)(O)c1cc(/N=N/c2ccc3cccnc3c2O)ccc1/C=C/c1ccc(/N=N/c2ccc3cccnc3c2O)cc1S(=O)(=O)O,6.4,0.45
Nc1c(S(=O)(=O)O)cc2cc(S(=O)(=O)O)ccc2c1/N=N/c1ccc(/C=C/c2ccc(/N=N/c3c(N)c(S(=O)(=O)O)cc4cc(S(=O)(=O)O)ccc34)cc2S(=O)(=O)O)c(S(=O)(=O)O)c1,2.9,0.31
O=S(=O)(O)c1cc(/N=N/c2cc(S(=O)(=O)O)c3cccnc3c2O)ccc1/C=C/c1ccc(/N=N/c2cc(S(=O)(=O)O)c3cccnc3c2O)cc1S(=O)(=O)O,1.3,0

# Source: ChEMBL document CHEMBL1128679, “Molecular similarity from atomic electrostatic multipole comparisons. Application to anti-HIV drugs” (J Med Chem, 1995)
